In ChEMBL document CHEMBL4665773, “Structure activity relationship exploration of 5-hydroxy-2-(3-phenylpropyl)chromones as a unique 5-HT receptor antagonist scaffold” (Bioorg Med Chem Lett, 2020):

Columns and labels:
[1] = target: 5-hydroxytryptamine receptor 2A (Homo sapiens) (UniProt P28223); test: Antagonist activity at 5HT2A receptor (unknown origin) at 10 uM by radioligand binding assay relative to control
[2] = target: T1, 5-hydroxytryptamine receptor 2C (Homo sapiens) (UniProt P28335); test: Antagonist activity at 5HT2C receptor (unknown origin) 10 uM by radioligand binding assay relative to control
T1 sequence (whole entry): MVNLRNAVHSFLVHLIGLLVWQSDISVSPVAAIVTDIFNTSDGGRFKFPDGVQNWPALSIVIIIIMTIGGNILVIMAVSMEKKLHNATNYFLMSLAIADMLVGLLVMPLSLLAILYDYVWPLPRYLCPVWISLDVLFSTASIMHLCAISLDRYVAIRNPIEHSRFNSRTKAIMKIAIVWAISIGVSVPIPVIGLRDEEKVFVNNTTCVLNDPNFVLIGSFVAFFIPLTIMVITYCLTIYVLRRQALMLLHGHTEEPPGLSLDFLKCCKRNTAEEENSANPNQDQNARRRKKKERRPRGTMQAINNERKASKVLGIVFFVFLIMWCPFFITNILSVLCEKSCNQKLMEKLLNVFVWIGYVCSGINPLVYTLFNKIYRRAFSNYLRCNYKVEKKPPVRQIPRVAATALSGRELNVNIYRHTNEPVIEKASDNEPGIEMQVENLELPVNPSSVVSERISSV

[3] = target: T2, 5-hydroxytryptamine receptor 2C (Homo sapiens, UniProt P28335); test: Antagonist activity at 5HT2C receptor (unknown origin) by radioligand binding assay
T2 sequence (P28335 whole entry): T1 sequence (whole entry)

[4] = target: T3, 5-hydroxytryptamine receptor 2B (Homo sapiens, UniProt P41595); test: Antagonist activity at 5HT2B receptor (unknown origin) at 10 uM by radioligand binding assay relative to control
[5] = target: T3, 5-hydroxytryptamine receptor 2B; test: Antagonist activity at 5HT2B receptor (unknown origin) by radioligand binding assay
[6] = target: T3, 5-hydroxytryptamine receptor 2B; test: Agonist activity at 5-HT2B receptor (unknown origin) assessed as maximal response at 10 uM by calcium mobilization assay relative to 3 nM 5-HT; format: functional
Summary of the method: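 Calcium mobilization read-out of agonism at 5-HT2B, with 5-HT as the reference agonist. Potency is expressed as pEC50. Maximal response to test compound at 10 μM is expressed relative to the maximal response to 5-HT at 3.0 nM.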

[7] = target: T3, 5-hydroxytryptamine receptor 2B; test: Antagonist activity at 5-HT2B receptor (unknown origin) assessed as inhibition of 5HT-indued response by calcium mobilization assay; format: functional
Summary of the method: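 Antagonist mode of the 5-HT2B calcium mobilization assay: 5-HT at 1.6 nM was challenged with various concentrations of test compound. Inhibition is expressed as pIC50.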

[8] = target: T3, 5-hydroxytryptamine receptor 2B; test: Agonist activity at 5-HT2B receptor (unknown origin) by calcium mobilization assay; format: functional

T3 sequence (P41595 whole entry): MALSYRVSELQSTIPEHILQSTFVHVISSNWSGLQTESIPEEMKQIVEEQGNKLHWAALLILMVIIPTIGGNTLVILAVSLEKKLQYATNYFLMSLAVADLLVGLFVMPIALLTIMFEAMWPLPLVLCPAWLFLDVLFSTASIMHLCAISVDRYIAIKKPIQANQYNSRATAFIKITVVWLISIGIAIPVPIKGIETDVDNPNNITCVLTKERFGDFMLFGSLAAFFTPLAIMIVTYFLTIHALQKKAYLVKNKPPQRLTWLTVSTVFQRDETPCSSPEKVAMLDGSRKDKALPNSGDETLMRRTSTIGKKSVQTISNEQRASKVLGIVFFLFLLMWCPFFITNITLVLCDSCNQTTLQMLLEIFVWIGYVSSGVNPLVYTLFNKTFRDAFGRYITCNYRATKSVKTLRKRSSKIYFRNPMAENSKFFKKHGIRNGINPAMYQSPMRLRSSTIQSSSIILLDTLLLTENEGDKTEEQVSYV
5-hydroxytryptamine receptor 2A (Homo sapiens), sequence (P28223 whole entry): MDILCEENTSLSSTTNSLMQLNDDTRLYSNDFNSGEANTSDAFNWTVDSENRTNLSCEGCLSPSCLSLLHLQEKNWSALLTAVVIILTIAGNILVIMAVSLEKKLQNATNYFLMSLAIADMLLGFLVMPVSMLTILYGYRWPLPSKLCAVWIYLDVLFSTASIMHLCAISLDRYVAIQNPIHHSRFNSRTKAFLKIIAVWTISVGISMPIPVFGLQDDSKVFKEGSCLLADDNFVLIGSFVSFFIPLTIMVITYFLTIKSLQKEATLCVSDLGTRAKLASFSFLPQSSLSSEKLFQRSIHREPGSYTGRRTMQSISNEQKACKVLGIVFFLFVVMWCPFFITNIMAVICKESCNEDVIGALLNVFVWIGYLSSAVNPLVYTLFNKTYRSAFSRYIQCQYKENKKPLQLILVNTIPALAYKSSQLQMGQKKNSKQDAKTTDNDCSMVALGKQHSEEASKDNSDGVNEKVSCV

**Q.** Which results are given for `Cc1ccc(CCCc2cc(=O)c3c(O)cccc3o2)cc1`?
**A.** inhibition [1]: 17.2%; inhibition ([2]; filed as antagonist): 51.2%; Ki [3]: 3160 nM; inhibition ([4]; filed as antagonist): 50%; Ki [5]: 1580 nM

**Q.** `O=c1cc(CCCc2cccc(F)c2)oc2cccc(O)c12` was tested. Which inhibition [1] did it give?
**A.** 8.4%

**Q.** And the inhibition ([2]; filed as antagonist)?
**A.** 44.4%

**Q.** What about the inhibition ([4]; filed as antagonist) of the same compound?
**A.** 52.7%

**Q.** What about the Ki [5] of the same compound?
**A.** 2510 nM

**Q.** `O=c1cc(CCCc2cccc(C(F)(F)F)c2)oc2cccc(O)c12` was tested. Which inhibition [1] did it give?
**A.** 8.7%

**Q.** And the inhibition ([2]; filed as antagonist)?
**A.** 43.5%

**Q.** What about the inhibition ([4]; filed as antagonist) of the same compound?
**A.** 65.8%

**Q.** And the Ki [5]?
**A.** 1000 nM

**Q.** `Cc1cccc(CCCc2cc(=O)c3c(O)cccc3o2)c1` was tested. Which inhibition [1] did it give?
**A.** 14.4%

**Q.** And the inhibition ([2]; filed as antagonist)?
**A.** 59.4%

**Q.** And the Ki [3]?
**A.** 3160 nM

**Q.** What about the inhibition ([4]; filed as antagonist) of the same compound?
**A.** 57.7%

**Q.** And the Ki [5]?
**A.** 2000 nM

**Q.** For `O=c1cc(CCCc2ccc(OC(F)(F)F)cc2)oc2cccc(O)c12`, which inhibition [1] is on record?
**A.** -5%

**Q.** What about the inhibition [2] of the same compound?
**A.** 32.6%

**Q.** What about the inhibition [4] of the same compound?
**A.** 35.3%

**Q.** `O=c1cc(CCCc2ccc(C(F)(F)F)cc2)oc2cccc(O)c12` was tested. Which inhibition [1] did it give?
**A.** 19.5%

**Q.** And the inhibition [2]?
**A.** 36%

**Q.** And the inhibition ([4]; filed as antagonist)?
**A.** 50%

**Q.** What about the Ki [5] of the same compound?
**A.** 2510 nM

**Q.** With `COc1cccc(CCCc2cc(=O)c3c(O)cccc3o2)c1` as the compound, how does the inhibition [1] read?
**A.** 9.8%

**Q.** What about the inhibition ([2]; filed as antagonist) of the same compound?
**A.** 67.4%

**Q.** What about the inhibition ([4]; filed as antagonist) of the same compound?
**A.** 69.3%

**Q.** With `COc1ccc(CCCc2cc(=O)c3c(O)cccc3o2)cc1` as the compound, how does the inhibition [1] read?
**A.** -1.6%

**Q.** And the inhibition ([2]; filed as antagonist)?
**A.** 87.9%

**Q.** And the inhibition ([4]; filed as antagonist)?
**A.** 75.3%

**Q.** Which inhibition [1] does the source give for `O=c1cc(CCCc2ccc(F)cc2)oc2cccc(O)c12` here?
**A.** 14.2%

**Q.** What about the inhibition [2] of the same compound?
**A.** 33.9%

**Q.** And the inhibition ([4]; filed as antagonist)?
**A.** 49.2%

**Q.** Which results are given for `O=c1cc(CCCc2cccc(Cl)c2)oc2cccc(O)c12`?
**A.** inhibition [1]: 13.9%; inhibition ([2]; filed as antagonist): 44.8%; inhibition ([4]; filed as antagonist): 61.7%; Ki [5]: 2000 nM

**Q.** What does the source list for `N#Cc1cccc(CCCc2cc(=O)c3c(O)cccc3o2)c1`?
**A.** Rmax [6]: 12%; inhibition [1]: 7.2%; inhibition [2]: 15.5%; IC50 [7]: 6310 nM; EC50 [8]: 501 nM; inhibition ([4]; filed as antagonist): 91.1%; Ki [5]: 79.4 nM

**Q.** Which inhibition [1] does the source give for `O=c1cc(CCCc2ccc(Cl)cc2)oc2cccc(O)c12` here?
**A.** 9.3%

**Q.** And the inhibition [2]?
**A.** 35.8%

**Q.** What about the inhibition ([4]; filed as antagonist) of the same compound?
**A.** 50.4%

**Q.** And the Ki [5]?
**A.** 2510 nM
